High-throughput results (PubChem BioAssay)
Shown is part of a subset that was picked to be rich in hits.
HUVEC inhibit: inhibitors of HUVEC proliferation, primary screen, cell-based, 384-well. CellTiter-Glo luminescence, 72 h; hits give low values. viability, % at 10 µM (by protocol). actives 1.1% (n = 86,000);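 active = viability at or below 30%; inactive = viability above 30%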;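 also: 100% = median luminescence of DMSO-only cell control wells on each plate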
PTEN del growth: growth suppression of PTEN-null HCT116, primary screen, cell-based, CellTiter-Glo | HCT116 PTEN-null viability, 60 h; hits give low values | viability, % at 10 µM | actives 1.2% (n = 140,000);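 active = viability at or below a set limit, 4 SD under the median of all tested compounds, cut at about 3.7% in these data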;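 also: PTEN knockout HCT116 line with beta catenin targeted HCT116 as companion control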
H69AR inhibit: proliferation blockers of H69AR lung cancer cells, primary screen, cell-based, human, 86K library. H69AR lung tumor viability, ATP luminescence, 72 h; hits give low values. viability, % at 10 µM. actives 6% (n = 85,000);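 active = viability at or below 40%; inactive = viability above 40%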;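 also: multidrug resistant small cell line overexpressing MRP-1 efflux transporter; 100% = mean luminescence of untreated control wells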
Lung fibro prol: antiproliferative effect on LL 47 fibroblasts – human, LL 47 cells, CellTiter-Glo luminescence, primary screen. LL 47 human lung fibroblast viability, ATP luminescence; hits give low values. viability, % at 10 µM. actives 1.1% (n = 85,000). AID 719, 2007;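 active = viability at or below 50% in the single dose screen; inactive = viability above 50%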;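 also: compound exposure lasted 72 h before the ATP readout; 100% = median luminescence of untreated cell-only wells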
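Material: human LL 47 lung fibroblast cells; quantity: 1,150 cells/well; medium: IMEM plus 15% FBS; doses: 0.1% DMSO in all compound wells; timing: overnight attachment after seeding, then 72 h compound exposure at 37 °C; detection: CellTiter-Glo luminescence; measure: % viability of median cell-only signal; controls: cell-only wells, no compound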
HCT116 bCat-KO: primary screen for growth suppressors in beta-catenin knockout HCT116 cells (colon tumor, human); HCT116 beta-catenin knockout viability, CellTiter-Glo, 60 h; hits give low values; viability, % at 10 µM; actives 1.5% (n = 140,000); AID 818, 2007;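 active = viability at or under a set limit, the compound median less 4 SD, cut at about 6% in these data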;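 also: 0% = Hyamine 1622 control at 20 µM and 100% = untreated cell control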
* marks the source's active call; other numbers are inactive results.

`CCCCCCc1cc2cc(C(=O)Nc3ccccc3OC)c(=O)oc2cc1O` gave PTEN del growth 83.2 and HCT116 bCat-KO 61.6.
`CN(C)c1ccc(C(=O)c2ccccc2)cc1` gave HUVEC inhibit 98.7, PTEN del growth 87.0, H69AR inhibit 97.3, Lung fibro prol 102.3 and HCT116 bCat-KO 89.3.
Screening O=C(CCN1CCc2ccccc2C1)c1ccc2c(c1)OCCO2 returned HUVEC inhibit 86.5, PTEN del growth 80.3, H69AR inhibit 0.7*, Lung fibro prol 80.2 and HCT116 bCat-KO 64.3.
`COC(=O)c1c[nH]n2c(=O)cc(C)nc12` gave HUVEC inhibit 104.2, PTEN del growth 94.8, H69AR inhibit 87.3, Lung fibro prol 102.9 and HCT116 bCat-KO 93.7.
For CCC1C/C(=C\c2cccnc2)C(=O)/C(=C/c2cccnc2)C1 (stereo not drawn) the results were PTEN del growth 1.5* and HCT116 bCat-KO 2.2*.
Cc1ccc(/C=N/Nc2ccnc3cc(Cl)ccc23)c(C)c1 was read as PTEN del growth 1.6* and HCT116 bCat-KO 1.3*.
For COc1cccc(/C=N/n2cnc3ccccc32)c1OC the results were HUVEC inhibit 95.5, PTEN del growth 95.8, H69AR inhibit 29.7*, Lung fibro prol 121.5 and HCT116 bCat-KO 83.8.
N#CC1=C(N)NC(SCc2ccc(F)cc2)=C(C#N)C12CCCCC2 was read as HUVEC inhibit 36.4, PTEN del growth 18.0, H69AR inhibit 10.4*, Lung fibro prol 54.1 and HCT116 bCat-KO 18.9.
For COc1ccc(-c2[nH]c3ccccc3c2SCCNC(=O)c2ccccc2)cc1 the results were PTEN del growth 56.4 and HCT116 bCat-KO 59.7.
`CCN(C(=O)c1ccc2c(Cl)c3c(nc2c1)CCC3)c1ccc(C)c(C)c1` gave PTEN del growth 58.2 and HCT116 bCat-KO 63.4.
`COc1ccc(N(C(=O)Cc2cccs2)C(C(=O)NC2CCCCC2)c2cccn2C)cc1` (stereo not drawn) gave HUVEC inhibit 78.2, PTEN del growth 83.5, H69AR inhibit 78.1, Lung fibro prol 86.0 and HCT116 bCat-KO 90.4.
For COc1ccc(-c2cc(C#N)nc(N3CCN(C)CC3)n2)cc1 the results were PTEN del growth 29.5 and HCT116 bCat-KO 23.2.
For Cc1ccc(N=Cc2nc(-c3ccco3)oc2O)cc1 the results were HUVEC inhibit 89.6, PTEN del growth 71.0, H69AR inhibit 84.7, Lung fibro prol 99.3 and HCT116 bCat-KO 56.7.
For COc1ccc(N/N=C(/N=Nc2nc(C)cc(=O)[nH]2)c2ccccc2)cc1 the results were HUVEC inhibit 20.7*, PTEN del growth 8.0, H69AR inhibit 27.4*, Lung fibro prol 16.2* and HCT116 bCat-KO 12.6.
For O=C(NC(NC(=S)Nc1ccccc1Cl)C(Cl)(Cl)Cl)c1cccc(Cl)c1 (stereo not drawn) the results were PTEN del growth 2.7* and HCT116 bCat-KO 5.6*.
`CCCCN(CC)c1nc(N)c2c(N)nc(OCC)cc2c1C#N` gave HUVEC inhibit 79.8, PTEN del growth 74.8, H69AR inhibit 33.9*, Lung fibro prol 82.2 and HCT116 bCat-KO 71.8.
Screening CCOc1ccc2nc(NC(=O)CS(=O)(=O)c3ccc(C)cc3)sc2c1 returned HUVEC inhibit 66.3, PTEN del growth 79.6, H69AR inhibit 2.2*, Lung fibro prol 85.3 and HCT116 bCat-KO 73.4.
`Cn1c(O)c(C(C#N)=C2N=c3ccccc3=N2)c2ccccc21` gave HUVEC inhibit 49.7, PTEN del growth 74.1, H69AR inhibit 14.1*, Lung fibro prol 74.1 and HCT116 bCat-KO 86.1.
For CC(C)NC(=O)NC(=O)COC(=O)c1ccccc1F the results were PTEN del growth 96.6 and HCT116 bCat-KO 95.4.
Cn1c(=O)c(=O)n(C)c2cc(S(=O)(=O)N3CCN(C4CCCCC4)CC3)ccc21 was read as HUVEC inhibit 91.7, PTEN del growth 84.2, H69AR inhibit 87.8, Lung fibro prol 90.2 and HCT116 bCat-KO 78.2.
CC(=O)c1c(C)nc(-c2ccc(Cl)cc2Cl)n1O was read as HUVEC inhibit 98.4, PTEN del growth 1.2*, H69AR inhibit 89.7, Lung fibro prol 100.3 and HCT116 bCat-KO 88.6.
